Experimental data: ChEMBL document CHEMBL4049460, “Trisubstituted Imidazoles with a Rigidized Hinge Binding Motif Act As Single Digit nM Inhibitors of Clinically Relevant EGFR L858R/T790M and L858R/T790M/C797S Mutants: An Example of Target Hopping” (J Med Chem, 2017); call rule not given here
In brackets after ≈: the same amount, converted by molar mass.

How the values were obtained:
[1] = target: T1, Epidermal growth factor receptor (Homo sapiens, UniProt P00533, L858R/T790M); test: (§1) Inhibition of recombinant human GST-tagged EGFR L858R/T790M double mutant cytoplasmic domain expressed in baculovirus expression system preincubated for 20 mins followed by addition of [33P]-ATP measured after 2 hrs by filter-binding method
[2] = target: T2, Epidermal growth factor receptor (Homo sapiens, UniProt P00533); test: Inhibition of recombinant human GST-tagged wild type EGFR ( 668 to 1210 residues) cytoplasmic domain expressed in baculovirus expression system preincubated for 20 mins followed by addition of [33P]-ATP measured after 2 hrs by filter-binding method
[3] = target: T3, Epidermal growth factor receptor (Homo sapiens, UniProt P00533, L858R); test: Inhibition of recombinant human GST-tagged EGFR L858R mutant cytoplasmic domain expressed in baculovirus expression system preincubated for 20 mins followed by addition of [33P]-ATP measured after 2 hrs by filter-binding method
[4] = target: Epidermal growth factor receptor (Homo sapiens, UniProt P00533, T790M/C797S/L858R); test: (§2) Inhibition of recombinant human N-terminally GST-tagged EGFR L858R/T790M/C797S triple mutant expressed in baculovirus in Sf9 insect cells preincubated for 20 mins followed by addition of [33P]-ATP measured after 2 hrs by filter-binding method
[5] = target: Mitogen-activated protein kinase 14 (Homo sapiens, UniProt Q16539); test: Inhibition of p38alpha MAPK (unknown origin) assessed as decrease in ATF2 phosphorylation at Thr69/71 at 1 uM after 1 hr by ELISA
[6] = Solubility of the compound at pH 7.5 by UV-HPLC analysis; type: physicochemical; conditions: buffer
Procedure, shortened: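 Solubility measured in the kinase assay buffer (pH 7.5); concentration determined by HPLC with UV detection.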

[7] = target: Epidermal growth factor receptor (Homo sapiens, UniProt P00533, C797S/L858R/T790M); test: as §2
[8] = target: Epidermal growth factor receptor (Homo sapiens, UniProt P00533, T790M/L858R); test: as §1
[9] = target: T1, Epidermal growth factor receptor; test: Inhibition of EGFR L858R/T790M double mutant (unknown origin)
[10] = target: T2, Epidermal growth factor receptor; test: Inhibition of wild-type EGFR (unknown origin)
[11] = target: T3, Epidermal growth factor receptor; test: Inhibition of EGFR L858R mutant (unknown origin)
[12] = tested on: Epidermal growth factor receptor (Homo sapiens), P00533 [L858R,T790M,C797S]; test: Potency index, ratio of osimertinib IC50 to compound IC50 for recombinant human N-terminally GST-tagged EGFR L858R/T790M/C797S triple mutant expressed in baculovirus in Sf9 insect cells
Homo sapiens = organism: Homo sapiens; test: Selectivity ratio of IC50 for EGFR L858R/T790M double mutant (unknown origin) to IC50 for wild-type EGFR (unknown origin)

Chain of Mitogen-activated protein kinase 14 (Q16539 whole entry): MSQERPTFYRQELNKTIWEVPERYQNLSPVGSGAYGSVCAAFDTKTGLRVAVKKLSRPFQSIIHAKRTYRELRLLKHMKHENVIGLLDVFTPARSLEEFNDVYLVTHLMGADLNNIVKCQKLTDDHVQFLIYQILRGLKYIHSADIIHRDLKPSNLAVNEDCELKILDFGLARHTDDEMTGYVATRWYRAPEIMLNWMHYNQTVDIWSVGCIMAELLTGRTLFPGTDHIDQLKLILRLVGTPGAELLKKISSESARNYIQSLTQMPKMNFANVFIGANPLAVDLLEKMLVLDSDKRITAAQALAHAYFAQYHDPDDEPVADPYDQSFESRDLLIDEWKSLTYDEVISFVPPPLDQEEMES

| Compound | IC50 [1] | IC50 ([2]; read-out: IC50) | IC50 ([3]; read-out: IC50) | also measured |
| --- | --- | --- | --- | --- |
| C=CC(=O)Nc1cccc(-c2c[nH]c3nccc(-c4[nH]c(-c5ccccc5)nc4-c4ccc(F)cc4)c23)c1 | 112 nM | 10.5 nM | 7.8 nM | IC50 [4]: Not Active |
| OCCCCc1nc(-c2ccc(F)cc2)c(-c2ccnc3[nH]c(-c4ccccc4)cc23)[nH]1 | 8.39 nM | < 0.3 nM | < 0.3 nM | IC50 [5]: 2 nM; solubility [6]: Insoluble; IC50 [7]: 8.4 nM |
| Fc1ccc(-c2nc(-c3ccccc3)[nH]c2-c2ccnc3[nH]ccc23)cc1 |  | 712 nM | 631 nM | IC50 [8]: Not Active; IC50 [4]: Not Active |
| Fc1ccc(-c2[nH]c(-c3ccccc3)nc2-c2ccnc3[nH]c(-c4ccccc4)cc23)cc1 | 1450 nM | 215 nM | 102 nM | IC50 [7]: 1430 nM |
| OCCCc1nc(-c2ccc(F)cc2)c(-c2ccnc3[nH]c(-c4ccccc4)cc23)[nH]1 |  |  |  | IC50 [9]: 6.47 nM; IC50 [5]: 2 nM; IC50 [10]: < 0.5 nM; IC50 [7]: 21.1 nM; IC50 [11]: < 0.5 nM |
| Nc1cccc(-c2cc3c(-c4[nH]c(-c5ccccc5)nc4-c4ccc(F)cc4)ccnc3[nH]2)c1 | 651 nM | 24.1 nM | 15.4 nM |  |
| CCC(=O)Nc1cccc(-c2c[nH]c3nccc(-c4[nH]c(-c5ccccc5)nc4-c4ccc(F)cc4)c23)c1 |  |  |  | IC50 [8]: Not Active; IC50 [2]: Not Active; IC50 [3]: Not Active; IC50 [4]: Not Active |
| CCC(=O)Nc1cccc(-c2c[nH]c3nccc(-c4[nH]c(CCCO)nc4-c4ccc(F)cc4)c23)c1 | 5900 nM | 673 nM | 279 nM |  |
| C=CC(=O)Nc1cccc(-c2c[nH]c3nccc(-c4[nH]c(CCCO)nc4C4CC4)c23)c1 |  | 673 nM | 258 nM | IC50 [8]: Not Active; IC50 [4]: Not Active |
| CCC(=O)Nc1cccc(-c2c[nH]c3nccc(-c4[nH]c(CCCO)nc4C4CC4)c23)c1 |  |  |  | IC50 [8]: Not Active; IC50 [2]: Not Active; IC50 [3]: Not Active; IC50 [4]: Not Active |
| Oc1cccc(-c2nc(-c3ccc(F)cc3)c(-c3ccnc4[nH]c(-c5ccccc5)cc34)[nH]2)c1 | 706 nM | 30.4 nM | 23.6 nM | IC50 [5]: 7 nM; IC50 [7]: 782 nM |
| C=CC(=O)NCc1cccc(-c2cc3c(-c4[nH]c(-c5ccccc5)nc4-c4ccc(F)cc4)ccnc3[nH]2)c1 | 683 nM | 33.2 nM | 34.2 nM |  |
| NCc1cccc(-c2nc(-c3ccc(F)cc3)c(-c3ccnc4[nH]c(-c5ccccc5)cc34)[nH]2)c1 |  |  |  | IC50 [9]: 160 nM; IC50 [10]: < 0.5 nM; IC50 [7]: 336 nM; IC50 [11]: < 0.5 nM |
| C=CC(=O)Nc1cccc(-c2c[nH]c3nccc(Cl)c23)c1 | 67.9 nM | 525 nM | 459 nM |  |
| OCCc1nc(-c2ccc(F)cc2)c(-c2ccnc3[nH]c(-c4ccccc4)cc23)[nH]1 | 12.5 nM | < 0.3 nM | < 0.3 nM | Ratio IC50 [12]: 35; IC50 [5]: 4 nM; solubility ([6]; read-out: solubility): 7 µg/mL (≈ 17.6 µM); IC50 [7]: 7.64 nM |
| C=CC(=O)Nc1cccc(-c2cc3c(-c4[nH]c(-c5ccccc5)nc4-c4ccc(F)cc4)ccnc3[nH]2)c1 | 908 nM | 43.2 nM | 32.1 nM |  |
| C=CC(=O)Nc1cccc(-c2c[nH]c3nccc(-c4[nH]c(CCCO)nc4C(F)(F)F)c23)c1 | 1880 nM | 680 nM | 297 nM | IC50 [4]: Not Active |
| OCCCc1nc(-c2ccc(F)cc2)c(-c2ccnc3[nH]ccc23)[nH]1 | 893 nM | 44 nM | 24.4 nM | IC50 [5]: 12 nM; IC50 [7]: 943 nM; Ratio IC50 (Homo sapiens): > 130 |
| CCC(=O)Nc1cccc(-c2cc3c(-c4[nH]c(-c5ccccc5)nc4-c4ccc(F)cc4)ccnc3[nH]2)c1 | 987 nM | 27.2 nM | 18.7 nM |  |
| Oc1ccc(-c2nc(-c3ccnc4[nH]c(-c5ccccc5)cc34)c(-c3ccc(F)cc3)[nH]2)cc1 | 916 nM | 49.2 nM | 24.1 nM |  |
| C=CC(=O)NCc1cccc(-c2cc3cccnc3[nH]2)c1 |  |  |  | IC50 [8]: Not Active; IC50 [2]: Not Active; IC50 [3]: Not Active; IC50 [4]: Not Active |
| Oc1ccc(-c2nc(-c3ccccc3)c(-c3ccnc4[nH]c(-c5ccccc5)cc34)[nH]2)cc1 | 658 nM | 13.6 nM | 11.2 nM | IC50 [5]: 1 nM |
| C=CC(=O)NCc1cccc(-c2nc(C3CC3)c(-c3ccnc4[nH]c(-c5ccccc5)cc34)[nH]2)c1 | 11300 nM | 4050 nM | 3920 nM |  |
| Oc1ccc(-c2nc(-c3ccco3)c(-c3ccnc4[nH]c(-c5ccccc5)cc34)[nH]2)cc1 | 3310 nM | 1790 nM | 1300 nM | IC50 [5]: 288 nM |
| C=CC(=O)NCc1cccc(-c2nc(-c3ccc(F)cc3)c(-c3ccnc4[nH]c(-c5ccccc5)cc34)[nH]2)c1 | 263 nM | 17.6 nM | 13 nM |  |
